# In ChEMBL document CHEMBL4049418, “6-OH-Phenanthroquinolizidine Alkaloid and Its Derivatives Exert Potent Anticancer Activity by Delaying S Phase Progression” (J Med Chem, 2017):
# The source made the active and inactive calls. The rule behind the calls is not given here.
# Legend:
# [1] = test system: Bel-7402; experiment: Antiproliferative activity against human Bel7402 cells assessed as reduction in viability after 72 hrs by SRB assay; assay type: functional, cell-based; conditions: Bel-7402, 72 h
# In short: (§1)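 Cells seeded and dosed in triplicate for 72 h. Suspension lines (HL-60, K-562, K562/ADR, HL-60/MX2) were read by MTT: 5 mg/mL MTT stock added, 4 h at 37 °C, formazan dissolved in 10% SDS/5% isobutanol/10 mM HCl, A570. Adherent lines were read by SRB: fixed with cold 10% TCA, stained with 0.4% SRB in 1% acetic acid, A540. IC50 from four-parameter logistic fit; mean of ≥3 independent experiments.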
# [2] = Resistance factor, ratio of IC50 for human HL60/MX2 cells to IC50 for human HL60 cells; assay type: functional
# In short: (§2)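 72 h treatment in triplicate; suspended lines (HL-60, K-562, K562/ADR, HL-60/MX2) read by MTT (4 h, SDS/isobutanol/HCl solubilization, 570 nm); adherent KB and KB/VCR (MEM, 10% FBS) by SRB after TCA fixation (540 nm); IC₅₀ by four-parameter logistic fit, mean of ≥3 independent experiments.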
# [3] = test system: A549; experiment: Antiproliferative activity against human A549 cells assessed as reduction in viability after 72 hrs by SRB assay; assay type: functional, cell-based; conditions: A549, 72 h; in short: as §1
# [4] = test system: KB; experiment: Cell cycle arrest in human KB cells assessed as delay in progression of S-phase to G2-phase at 10 nM pre-treated with aphidicolin for 16 hrs followed by compound addition measured up to 12 hrs by propidium iodide staining-based flow cytometric method; assay type: functional
# In short: (§3)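 Exponentially growing cells synchronized in early S phase with 0.2 μg/mL aphidicolin for 16 h. Cells released into fresh medium with or without compound for set times. Ethanol-fixed, stained with PI/RNase, and cell cycle distribution read by flow cytometry. Representative of three independent experiments.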
# [5] = test system: Bel-7402; experiment: Induction of apoptosis in human Bel7402 cells assessed as late apoptotic cells at 0.1 uM after 72 hrs by Annexin V/propidium iodide staining based flow cytometric analysis (reference value: 3.6%); assay type: functional
# In short: (§4)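 BEL-7402 cells (3 × 10⁵ per well, 6-well plates) exposed for 72 h. Harvested, PBS-washed, resuspended in cold binding buffer with annexin V–FITC and PI, and stained 15 min in the dark at room temperature. Early apoptotic, late apoptotic and necrotic fractions quantified by flow cytometry.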
# [6] = test system: Bel-7402; experiment: Inhibition of colony formation in human Bel7402 cells after 24 hrs by SRB staining-based plate colony formation assay; assay type: functional, cell-based
# In short: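 BEL-7402 cells seeded at 200 per well, treated in triplicate 24 h, washed twice with PBS, then grown 12 days in fresh medium; colonies stained with SRB and those ≥1 mm diameter counted; three independent experiments, mean ± SD.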
# [7] = test system: HL60/MX2; experiment: Antiproliferative activity against human HL60/MX2 cells after 72 hrs by MTT assay; assay type: functional, cell-based; conditions: HL60/MX2, 72 h; in short: as §1
# [8] = test system: Bel-7402; experiment: Antiproliferative activity against human Bel7402 cells assessed as reduction in cell viability at 0.12 to 10 nM up to 10 days by fluorescence-based cell imaging method; assay type: functional
# In short: (§5)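 Live-cell imaging (IncuCyte ZOOM) of BEL-7402 cells seeded at 1.5 × 10⁴ per well in 12-well plates. Cells treated in triplicate with a concentration gradient and imaged continuously for 10 days to build growth curves.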
# [9] = Antiproliferative activity against human KB/VCR cells after 72 hrs by SRB assay; assay type: functional, cell-based; in short: as §1
# [10] = test system: Bel-7402; experiment: Induction of apoptosis in human Bel7402 cells assessed as necrotic cells at 0.1 uM after 72 hrs by Annexin V/propidium iodide staining based flow cytometric analysis (reference value: 0.38%); assay type: functional; in short: as §4
# [11] = test system: Bel-7402; experiment: Induction of apoptosis in human Bel7402 cells assessed as viable cells at 0.1 uM after 72 hrs by Annexin V/propidium iodide staining based flow cytometric analysis (reference value: 92.4%); assay type: functional; conditions: Bel-7402, 72 h, read-out: Activity
# [12] = test system: Bel-7402; experiment: Inhibition of DNA synthesis in human Bel7402 cells assessed as reduction in BrdU incorporation preincubated for 1 hr followed by BrdU addition for 30 mins by FITC/propidium iodide staining based flow cytometry; assay type: functional, cell-based
# In short: (§6)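 BEL-7402 cells (3 × 10⁵ per well) exposed to compounds 1 h, then labeled with 10 μM BrdU for 30 min; trypsinized, fixed in 70% ethanol at −20 °C ≥1 h, 2 N HCl 20 min, neutralized with 0.1 M borate, stained with anti-BrdU-FITC plus PI 30 min; BrdU-positive cells quantified by flow cytometry; three independent experiments, mean + SD.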
# [13] = test system: Bel-7402; experiment: Induction of apoptosis in human Bel7402 cells assessed as early apoptotic cells at 0.1 uM after 72 hrs by Annexin V/propidium iodide staining based flow cytometric analysis (reference value: 3.66%); assay type: functional; in short: as §4
# [14] = test system: Bel-7402; experiment: Induction of apoptosis in human Bel7402 cells assessed as viable cells at 10 nM after 72 hrs by Annexin V/propidium iodide staining based flow cytometric analysis (reference value: 92.4%); assay type: functional; conditions: Bel-7402, 72 h, read-out: Activity
# [15] = test system: Bel-7402; experiment: Induction of apoptosis in human Bel7402 cells assessed as early apoptotic cells at 10 nM after 72 hrs by Annexin V/propidium iodide staining based flow cytometric analysis (reference value: 3.66%); assay type: functional; in short: as §4
# [16] = test system: HL-60; experiment: Antiproliferative activity against human HL60 cells after 72 hrs by MTT assay; assay type: functional, cell-based; conditions: HL-60, 72 h; in short: as §1
# [17] = test system: U-118-MG; experiment: Antiproliferative activity against human U118MG cells after 72 hrs by SRB assay; assay type: functional, cell-based; conditions: pooled result: one value given for 25 cell lines, strains, targets or settings
# In short: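 Adherent cells seeded in 96-well plates and exposed in triplicate to compound for 72 h at 37 °C, humidified. Fixed with 10% ice-cold trichloroacetic acid, stained with 0.4% sulforhodamine B in 1% acetic acid, and absorbance read at 540 nm. IC50 fitted by four-parameter logistic; mean of at least three independent experiments.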
# [18] = Resistance factor, ratio of IC50 for human KB/VCR cells to IC50 for human KB cells; assay type: functional; in short: as §2
# [19] = Resistance factor, ratio of IC50 for human K562/ADR cells to IC50 for human K562 cells; assay type: functional; in short: as §2
# [20] = test system: K562/Adr; experiment: Antiproliferative activity against human K562/ADR cells after 72 hrs by MTT assay; assay type: functional, cell-based; in short: as §1
# [21] = test system: K562; experiment: Antiproliferative activity against human K562 cells after 72 hrs by MTT assay; assay type: functional, cell-based; conditions: K562, 72 h; in short: as §1
# [22] = test system: Bel-7402; experiment: Inhibition of DNA synthesis in human Bel7402 cells assessed as BrdU incorporation at 0.1 uM preincubated for 1 hr followed by BrdU addition for 30 mins by FITC/propidium iodide staining based flow cytometry (reference value: 35.5%); assay type: functional; set-up: scale not given: the % may be the effect or the level left; in short: as §6
# [23] = test system: KB; experiment: Antiproliferative activity against human KB cells after 72 hrs by SRB assay; assay type: functional, cell-based; in short: as §1
# [24] = test system: Bel-7402; experiment: Cell cycle arrest in human Bel7402 cells assessed as delay in progression of S-phase to G2-phase at 0.1 to 1 uM pre-treated with aphidicolin for 16 hrs followed by compound addition measured up to 24 hrs by propidium iodide staining-based flow cytometric method; assay type: functional; in short: as §3
# [25] = test system: Bel-7402; experiment: Antiproliferative activity against human Bel7402 cells assessed as reduction in cell viability at 0.012 to 1 uM up to 10 days by fluorescence-based cell imaging method; assay type: functional; in short: as §5
# [26] = Growth inhibition of human KB-7d cells after 8 days by methylene blue-staining based spectrophotometry; assay type: functional; conditions: KB7D, 192 h
Compound,IC50 [1],Ratio IC50 [2],IC50 [3],Activity [5],IC50 [7],IC50 [9],Activity [10],viability at 0.1 µM [11],inhibition [12],Activity [13],IC50 [16],IC50 [17],Ratio IC50 [18],Ratio IC50 [19],IC50 [20],IC50 [21],Activity [22],IC50 [23],other results
COc1cc2c3c(c4ccc(O)cc4c2cc1OC)CN1CCCC[C@@H]1C3,1.7 nM,0.9,0.7 nM,19.8%,1.7 nM,1 nM,2.57%,72.4%,Dose-dependent effect,5.16%,1.8 nM,2.1 nM,0.8,1.2,2.6 nM,2.2 nM,4.83%,1.2 nM,Activity [4]: Active; inhibition [6]: Dose-dependent effect; inhibition [8]: Active; viability at 0.01 µM [14]: 81%; Activity [15]: 3.93%
COc1cc2c3c(c4cc(OC)c(OC)cc4c2cc1OC)[C@H](O)[C@@H]1CCCN1C3,110 nM,1.3,283 nM,2.22%,278 nM,65.2 nM,0.37%,94.6%,Dose-dependent effect,2.86%,213 nM,167 nM,1.1,1.4,138 nM,98.4 nM,32.5%,58.2 nM,Activity [24]: Active; inhibition [25]: Active; GI50 [26]: 30 nM
